Experiments:
Semliki Forest virus [1] = assay: In vivo antiviral protection against lethal Forest virus (SFV) infection at dosage of 100 mg/kg tested in 12 mice; type: functional
How it was run: (§1)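 Female Swiss Webster mice, about 20 g, in groups of 12. Compound or placebo was dissolved in 2% aqueous sodium bicarbonate and given intraperitoneally 24 and 18 h before a lethal SFV challenge (10 LD50, pretitrated in mice). Treatment lasted 1 day. Survival was followed for 21 days, and survivor numbers were compared with placebo by two-tailed Fisher exact test.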

Semliki Forest virus [2] = assay: In vivo antiviral protection against lethal Forest virus (SFV) infection at dosage of 200 mg/kg tested in 12 mice; type: functional; how it was run: as §1

Structure (SMILES) | Activity (Semliki Forest virus [1]) | Activity (Semliki Forest virus [2])
C=CCSc1nc2c(O)nc(N)nc2n1CCCCCC | 6 | –
N#CCCCCCn1cnc2c(O)nc(N)nc21 | 5 | –
CCCCCCn1c(Br)nc2c(O)nc(N)nc21 | – | 4
CCCCCCn1c(S)nc2c(S)nc(N)nc21 | 0 | –
CCCCCCn1c(Cl)nc2c(O)nc(N)nc21 | 7 | –
CCCCCCn1c(=O)n(C)c2c(O)nc(N)nc21 | – | 11
CCCn1cnc2c(O)nc(N)nc21 | – | 2
CCCCCCn1c(S)nc2c(O)nc(N)nc21 | – | 1
CCCCCCCCn1c(Br)nc2c(O)nc(N)nc21 | – | 3
CCCCCCn1c(CC)nc2c(O)nc(N)nc21 | 3 | –
CCCCCCn1cnc2c(O)nc(N)nc21 | – | 12
CCCCCCn1c(C)nc2c(O)nc(N)nc21 | 0 | –
Nc1nc(O)c2ncn(C3CCCC3)c2n1 | – | 0
C[C@]1(CO)OC(n2c(=O)sc3c(O)nc(N)nc32)[C@H](O)[C@@H]1O (some centres not stated) | 11 | –
Nc1nc(O)c2ncn(C3CCCCC3)c2n1 | – | 0
CCCCCn1c(Br)nc2c(O)nc(N)nc21 | – | 8
CCCCn1cnc2c(O)nc(N)nc21 | – | 10
CCCCCCn1c(O)nc2c(O)nc(N)nc21 | 1 | –
CCCCCn1cnc2c(O)nc(N)nc21 | – | 8
Nc1nc(O)c2nc(Br)n(CCCCCCO)c2n1 | 2 | –
CCCCn1c(Br)nc2c(O)nc(N)nc21 | – | 6
CCn1cnc2c(O)nc(N)nc21 | – | 1
CCCCCCCn1c(Br)nc2c(O)nc(N)nc21 | – | 1
CCCCCn1c(S)nc2c(O)nc(N)nc21 | – | 8
CCCCCCCCn1cnc2c(O)nc(N)nc21 | – | 1
Nc1nc(O)c2ncn(CCCCCCO)c2n1 | 2 | –
C=CCn1c(=S)n(CCCCCC)c2nc(N)nc(O)c21 | 8 | –
